Reference: BindingDB's records for doi:10.1021/jm940845j (University of California, 1996)

Target: Tumor necrosis factor (Homo sapiens, UniProt P01375)
Assay: TNF-alpha production in PBMC by ELISA method
Outline: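 Human PBMC were isolated from heparinized blood by ficoll-histopaque and plated at […] cells/mL in RPMI 1640 with 20% autologous plasma and glutamine. Compound at 2X concentration was added in equal volume, 60 min preincubation, then LPS 10 ug/mL final. Supernatant was taken at 18 h for sandwich ELISA (mouse capture, rabbit detection, poly-HRP). IC50 is the concentration inhibiting TNFa production by 50% of control.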

Tumor necrosis factor, sequence (P01375 whole entry): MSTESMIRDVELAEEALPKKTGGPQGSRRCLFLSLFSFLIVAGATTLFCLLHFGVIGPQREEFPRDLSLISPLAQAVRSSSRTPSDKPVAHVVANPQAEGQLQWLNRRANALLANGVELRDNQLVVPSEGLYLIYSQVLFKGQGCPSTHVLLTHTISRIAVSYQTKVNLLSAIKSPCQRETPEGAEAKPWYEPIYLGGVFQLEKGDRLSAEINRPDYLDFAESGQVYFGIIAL

| Structure (SMILES) | IC50 |
| --- | --- |
| COC(=O)c1ccc(Cn2c(=O)c3c(nc(Br)n3C)n(C)c2=O)cc1 [4-(8-Bromo-3,7-dimethyl-2,6-dioxo-2,3,6,7-tetrahydro-purin-1-ylmethyl)-benzoic acid methyl ester] | > 200 µM |
| CCCn1c(=O)n(CCCC(=O)OCC)c(=O)c2nsnc21 [4-(5,7-Dioxo-4-propyl-4,5-dihydro-7H-[1,2,5]thiadiazolo[3,4-d]pyrimidin-6-yl)-butyric acid ethyl ester] | 18 µM |
| CCOC(=O)CCCn1c(=O)c2nccnc2n(Cc2ccccc2)c1=O [4-(1-Benzyl-2,4-dioxo-1,4-dihydro-2H-pteridin-3-yl)-butyric acid ethyl ester] | 175 µM |
| CCOC(=O)CCCn1c(=O)c2c(ncn2C)n(C)c1=O [4-(3,7-Dimethyl-2,6-dioxo-2,3,6,7-tetrahydro-purin-1-yl)-butyric acid ethyl ester] | 6 µM |
| CCCCOc1cc(C[C@@H]2CNC(=O)N2)ccc1OC [4-(3-Butoxy-4-methoxy-benzyl)-imidazolidin-2-one] | 50 µM |
| COc1ccc([C@@H]2CNC(=O)C2)cc1OC1CCCC1 (racemic) [Adeo] | 12 µM |
| Cn1cnc2c1c(=O)n(CCCC(=O)O)c(=O)n2C [4-(3,7-Dimethyl-2,6-dioxo-2,3,6,7-tetrahydro-purin-1-yl)-butyric acid] | > 200 µM |
| CCOC(=O)CCCn1c(=O)c2ccccc2n(C)c1=O [4-(1-Methyl-2,4-dioxo-1,4-dihydro-2H-quinazolin-3-yl)-butyric acid ethyl ester] | 55 µM |
| CCOC(=O)CCCn1c(=O)c2nccnc2n(C)c1=O [4-(1-Methyl-2,4-dioxo-1,4-dihydro-2H-pteridin-3-yl)-butyric acid ethyl ester] | 12 µM |
| COC(=O)c1ccc(Cn2c(=O)c3c(ncn3C)n(C)c2=O)cc1 [4-(3,7-Dimethyl-2,6-dioxo-2,3,6,7-tetrahydro-purin-1-ylmethyl)-benzoic acid methyl ester] | > 200 µM |
| CCCCCn1c(=O)n(CCCC(=O)OCC)c(=O)c2nccnc21 [4-(2,4-Dioxo-1-pentyl-1,4-dihydro-2H-pteridin-3-yl)-butyric acid ethyl ester] | 16 µM |
| CCOC(=O)c1ccc(Cn2c(=O)c3c([nH]c(=S)n3C)n(C)c2=O)cc1 [4-(8-Mercapto-3,7-dimethyl-2,6-dioxo-2,3,6,7-tetrahydro-purin-1-ylmethyl)-benzoic acid ethyl ester] | > 200 µM |
| CCOC(=O)CCCn1c(=O)c2nsnc2n(C)c1=O [4-(4-Methyl-5,7-dioxo-4,5-dihydro-7H-[1,2,5]thiadiazolo[3,4-d]pyrimidin-6-yl)-butyric acid ethyl ester] | 25 µM |
| CCCn1c(=O)n(CCCC(=O)O)c(=O)c2nccnc21 [4-(2,4-Dioxo-1-propyl-1,4-dihydro-2H-pteridin-3-yl)-butyric acid] | > 200 µM |
| CCOC(=O)Cn1c(=O)c2c(ncn2C)n(C)c1=O [(3,7-Dimethyl-2,6-dioxo-2,3,6,7-tetrahydro-purin-1-yl)-acetic acid ethyl ester] | 200 µM |
| CCCn1c(=O)n(CCCC(=O)OCC)c(=O)c2nccnc21 [4-(2,4-Dioxo-1-propyl-1,4-dihydro-2H-pteridin-3-yl)-butyric acid ethyl ester] | 5 µM |
| CC(=O)CCCCn1c(=O)c2c(ncn2C)n(C)c1=O [1-(5-Oxohexyl)theobromine (pentoxifylline)] | 85 µM |

| Structure (SMILES) | IC50 |
| --- | --- |
| CCOC(=O)CCCn1c(=O)c2nc(-c3ccccc3)cnc2n(C)c1=O [4-(1-Methyl-2,4-dioxo-6-phenyl-1,4-dihydro-2H-pteridin-3-yl)-butyric acid ethyl ester] | > 200 µM |
| CCCCn1c(=O)n(CCCC(=O)OCC)c(=O)c2nccnc21 [4-(1-Butyl-2,4-dioxo-1,4-dihydro-2H-pteridin-3-yl)-butyric acid ethyl ester] | 15 µM |
| Cn1c(=O)n(CCCC(=O)O)c(=O)c2ccccc21 [4-(1-Methyl-2,4-dioxo-1,4-dihydro-2H-quinazolin-3-yl)-butyric acid] | > 200 µM |
| CCOC(=O)CCCn1c(=O)c2nc(CC)c(CC)nc2n(C)c1=O [4-(6,7-Diethyl-1-methyl-2,4-dioxo-1,4-dihydro-2H-pteridin-3-yl)-butyric acid ethyl ester] | 130 µM |
| Cn1c(=O)[nH]c(=O)c2[nH]c(=S)[nH]c21 [8-Mercapto-3-methyl-3,7-dihydro-purine-2,6-dione] | > 200 µM |
| CCOC(=O)CCCn1c(=O)c2c([nH]c(=S)n2C)n(C)c1=O [4-(8-Mercapto-3,7-dimethyl-2,6-dioxo-2,3,6,7-tetrahydro-purin-1-yl)-butyric acid ethyl ester] | 100 µM |
| CCCCCCCn1c(=O)c2nsnc2n(C)c1=O [6-Heptyl-4-methyl-4H-[1,2,5]thiadiazolo[3,4-d]pyrimidine-5,7-dione] | 75 µM |
| CCOC(=O)CCCn1c(=O)c2c(nc(Br)n2C)n(C)c1=O [4-(8-Bromo-3,7-dimethyl-2,6-dioxo-2,3,6,7-tetrahydro-purin-1-yl)-butyric acid ethyl ester] | 60 µM |
| Cn1c(=O)n(CCCC(=O)O)c(=O)c2nccnc21 [4-(1-Methyl-2,4-dioxo-1,4-dihydro-2H-pteridin-3-yl)-butyric acid] | > 200 µM |
| CCOC(=O)CCCCn1c(=O)c2c(ncn2C)n(C)c1=O [5-(3,7-Dimethyl-2,6-dioxo-2,3,6,7-tetrahydro-purin-1-yl)-pentanoic acid ethyl ester] | 11 µM |
| CCOC(=O)CCn1c(=O)c2c(ncn2C)n(C)c1=O [3-(3,7-Dimethyl-2,6-dioxo-2,3,6,7-tetrahydro-purin-1-yl)-propionic acid ethyl ester] | 10 µM |
| Cn1c(=O)n(CCCC(=O)O)c(=O)c2nsnc21 [4-(4-Methyl-5,7-dioxo-4,5-dihydro-7H-[1,2,5]thiadiazolo[3,4-d]pyrimidin-6-yl)-butyric acid] | > 200 µM |
| CCOC(=O)CCCn1c(=O)c2nccnc2n(CC(C)C)c1=O [4-(1-Isobutyl-2,4-dioxo-1,4-dihydro-2H-pteridin-3-yl)-butyric acid ethyl ester] | 20 µM |
| CCCn1c(=O)n(CCCC(=O)OCC)c(=O)c2c1ncn2C [4-(7-Methyl-2,6-dioxo-3-propyl-2,3,6,7-tetrahydro-purin-1-yl)-butyric acid ethyl ester] | 5 µM |
| COC(=O)/C=C\Cn1c(=O)c2nccnc2n(C)c1=O [(Z)-4-(1-Methyl-2,4-dioxo-1,4-dihydro-2H-pteridin-3-yl)-but-2-enoic acid methyl ester] | 25 µM |
| CCOC(=O)CCCn1c(=O)c2nccnc2n(C2CCOC2)c1=O (stereo not drawn) [4-[2,4-Dioxo-1-(tetrahydro-furan-3-yl)-1,4-dihydro-2H-pteridin-3-yl]-butyric acid ethyl ester] | 19 µM |
